The list is not random: actives were taken first. Their share in the collection is about 2.1%.
Autophagy HCS: autophagy modulation, high-content screen | MEF GFP-LC3 puncta imaging; test concentration mostly 10 µM | calls only at 10 µM (by protocol) | hit rate 0.98% among 190,000;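 active means percentage of spot-positive cells more than 3 SD above its plate mean, without a fluorescence outlier flag or 80% toxicity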;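 further: spot-positive cell cutoff set from DMSO-treated cells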
INS promoter inh: TRM-6 insulin promoter activity inhibition; TRM-6 cells (human fetal islet line), insulin promoter-eGFP reporter, imaging; reporter expression induced with tamoxifen; inhibition, % at 2 µM; hit rate 0.9% among 130,000;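 active means inhibition above the mean plus 3 SD, with well images judged a real hit on visual review, cut at about 60% in these data, passing the limit was not always enough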
Ins promoter up: MIN6 insulin promoter up-regulation | MIN6 insulin promoter-GFP reporter, high-content imaging; active compounds read high | hit rate 0.3% among 190,000 | z-score at 5 µM;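 active means z-score above 3 at 5 µM with at least 500 cells counted in the well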
RBBP9 inh: human RBBP9 hydrolase inhibition. recombinant RBBP9, FP-Rh probe fluorescence polarization. inhibition, % at 7.94 µM. hit rate 0.2% among 220,000;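 active means inhibition above the campaign mean of all tested compounds plus 3 SD, cut at about 14% in these data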;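 further: plate controls were DMSO wells with RBBP9 for no effect and wells lacking RBBP9 protein for full effect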
Target sequence (O75884 whole entry, looked up): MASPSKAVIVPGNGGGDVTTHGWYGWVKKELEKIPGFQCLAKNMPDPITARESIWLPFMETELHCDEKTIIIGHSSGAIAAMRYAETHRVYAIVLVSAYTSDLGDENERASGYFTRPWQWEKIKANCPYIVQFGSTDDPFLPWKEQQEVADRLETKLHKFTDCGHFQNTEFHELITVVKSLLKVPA
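Assay system: recombinant human RBBP9; Reagent: Serine-hydrolase probe FP-Rh, 375 nM pre-mixing; Doses: 7.94 µM single dose, 0.794% DMSO; Incubation: 30 min then 45 min, 25 °C; Detection: fluorescence polarization (mP), excitation 525 nm, emission 598 nm; Evaluation: percent inhibition from mP, scaled between DMSO and no-protein wells.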
PKD1 inh: blocks activity of human protein kinase D1 | Q15139 | PKD1 kinase fluorescence polarization assay | inhibition, % (no concentration beside the values) | hit rate 0.056% among 200,000 | AID 797; in the data active means inhibition above about 50%
Arbovirus inh: blocks arbovirus infection. arbovirus infection cell-based antiviral screen. inhibition, % at 10 µM. hit rate 0.37% among 200,000. AID 1251; in the data active means inhibition above about 30%
Active calls of the source: *.

What do the screens show for `Cc1ccc(CNC(=O)c2ccc(-n3cccc3)cc2)cc1`?
Autophagy HCS: inactive; INS promoter inh: 100*; Ins promoter up: 0.1; RBBP9 inh: -12; PKD1 inh: -7; Arbovirus inh: 14

Results for CC1CCCCN1S(=O)(=O)c1cn(C)c(=O)n(C)c1=O (stereo not given) ?
Autophagy HCS: inactive; Ins promoter up: 0.19; RBBP9 inh: 1; PKD1 inh: -3; Arbovirus inh: 6

Results for COc1ccccc1C(=O)NNC(=O)c1cccc([N+](=O)[O-])c1 ?
Autophagy HCS: inactive; Ins promoter up: -0.09; RBBP9 inh: 4; PKD1 inh: -5; Arbovirus inh: 3

What do the screens show for `Cc1ccc(CNC(=O)Cc2ccc(-n3cccc3)cc2)cc1`?
Autophagy HCS: inactive; INS promoter inh: 13; Ins promoter up: -0.29; RBBP9 inh: -3; PKD1 inh: -5; Arbovirus inh: -11

What do the screens show for `C=CCn1c(SCc2nc3sc(C(=O)O)c(C)c3c(=O)[nH]2)nnc1-c1ccccc1`?
Autophagy HCS: active; Ins promoter up: 0.47; RBBP9 inh: 0; PKD1 inh: -8; Arbovirus inh: 8

What do the screens show for `Oc1c(C=NCc2ccc(F)cc2)[nH]c2ccc(Br)c(Cl)c12`?
Autophagy HCS: active; INS promoter inh: 62; RBBP9 inh: -8; PKD1 inh: 2; Arbovirus inh: -21

How did COc1cc(/C=N/n2c(SC)nnc(C(C)(C)C)c2=O)ccc1O do in these assays?
Autophagy HCS: inactive; INS promoter inh: 77*; Ins promoter up: 0.94; RBBP9 inh: -12; PKD1 inh: 15; Arbovirus inh: 11

What do the screens show for `Fc1cccc(NC(=S)N2CCCCC2)c1`?
Autophagy HCS: inactive; Ins promoter up: -0.05; RBBP9 inh: 1; PKD1 inh: 0; Arbovirus inh: 5

Results for Cc1ccccc1OCC(O)Cn1c(=N)n(CCN2CCOCC2)c2ccccc21 (stereo not given) ?
Autophagy HCS: inactive; INS promoter inh: -150; Ins promoter up: 0.34; RBBP9 inh: 1; PKD1 inh: -3; Arbovirus inh: -19

What do the screens show for `COC(=O)c1ccc(C2C(C#N)=C(N)Oc3cc(C)n(C)c(=O)c32)cc1` (stereo not given)?
Autophagy HCS: inactive; INS promoter inh: 76*; Ins promoter up: 0.27; RBBP9 inh: 5; PKD1 inh: -2; Arbovirus inh: 2

What do the screens show for `Cc1ccc(-n2nnnc2SCc2nc3sc(C)c(C)c3c(=O)[nH]2)cc1`?
Autophagy HCS: active; INS promoter inh: -22; Ins promoter up: 1.1; RBBP9 inh: -4; PKD1 inh: -2; Arbovirus inh: 1

What do the screens show for `Nc1nc(-c2ccccc2)c(-c2ccc([N+](=O)[O-])cc2)s1`?
Autophagy HCS: inactive; Ins promoter up: -0.02; RBBP9 inh: -5; PKD1 inh: 2; Arbovirus inh: 33*

Results for O=C(COC(=O)[C@H](Cc1ccccc1)NC(=O)c1ccco1)NC(c1ccccc1)c1ccccc1 ?
Autophagy HCS: inactive; INS promoter inh: 13; Ins promoter up: 0.24; RBBP9 inh: -11; PKD1 inh: -4; Arbovirus inh: -3

Results for c1ccc2c(NCCCN3CCOCC3)c3ccccc3nc2c1 ?
Autophagy HCS: active; Ins promoter up: -0.8; RBBP9 inh: 4; PKD1 inh: -4; Arbovirus inh: -26

Results for CC(C)Cn1c(N)c(C(=O)CSc2nc3ccccc3c(=O)n2CCCN2CCOCC2)c(=O)n(C)c1=O ?
Autophagy HCS: active; Ins promoter up: -1.2; RBBP9 inh: 0; PKD1 inh: 6; Arbovirus inh: 1

Results for COc1ccc(-c2nnc3sc(COc4ccccc4)nn23)cc1 ?
Autophagy HCS: inactive; INS promoter inh: -15; Ins promoter up: 0.09; RBBP9 inh: -11; PKD1 inh: -4; Arbovirus inh: -15

What do the screens show for `COC(=O)c1ccc(NC(=O)CN2CCN(c3cccc(Cl)c3)CC2)cc1`?
Autophagy HCS: inactive; Ins promoter up: 0.62; RBBP9 inh: 1; PKD1 inh: 6; Arbovirus inh: 2

What do the screens show for `COc1ccc(/C=N\NC(=O)CCN2CCN(c3ccccc3)CC2)cc1OC`?
Autophagy HCS: inactive; Ins promoter up: -0.09; RBBP9 inh: -1; PKD1 inh: -5; Arbovirus inh: 4

Results for Cc1ccc(N2C=Nc3ccc(C)c4nc(C)cc2c34)cc1 ?
Autophagy HCS: inactive; INS promoter inh: 85*; Ins promoter up: 0.02; RBBP9 inh: -1; PKD1 inh: -2; Arbovirus inh: 17

Results for CCOC(=O)c1c(-c2cccs2)csc1NC(=O)c1ccncc1 ?
Autophagy HCS: inactive; Ins promoter up: -0.07; RBBP9 inh: -3; PKD1 inh: 8; Arbovirus inh: -2

How did Cc1cnc(NC(=O)CSc2nc3ccccc3s2)s1 do in these assays?
Autophagy HCS: inactive; INS promoter inh: 36; RBBP9 inh: -9; PKD1 inh: -3; Arbovirus inh: 0

What do the screens show for `CC1=NNC(=O)C1CCC(=O)N/N=C/c1ccc(C)cc1` (stereo not given)?
Ins promoter up: 3.3*; RBBP9 inh: -3

Results for O=C(CSc1nnc2ccccn12)NCc1ccco1 ?
Autophagy HCS: inactive; INS promoter inh: 71*; Ins promoter up: -0.13; RBBP9 inh: -4; PKD1 inh: 6; Arbovirus inh: 5

What do the screens show for `CCCCCC(=O)Nc1cccc(C2=NOC3(C2)C[C@H](C(N)=O)N(C(=O)COc2ccc(Cl)cc2)C3)c1` (stereo not given in full)?
Ins promoter up: 0.23

How did O=C(CNC(=S)N(Cc1ccccc1)Cc1ccccc1F)NCc1ccccc1 do in these assays?
Autophagy HCS: inactive; INS promoter inh: -4; Ins promoter up: 0.38; RBBP9 inh: -4; PKD1 inh: -7; Arbovirus inh: -30

How did Cc1ccc(C(=O)O/N=C(\N)c2cccc([N+](=O)[O-])c2)cc1 do in these assays?
Autophagy HCS: inactive; INS promoter inh: -10; Ins promoter up: 1.9; RBBP9 inh: 5; PKD1 inh: 6; Arbovirus inh: 7

Results for CCN1/C(=C/c2ccc3cc(C)ccc3[n+]2C)Sc2ccc3sccc3c21 ?
Autophagy HCS: active; INS promoter inh: -376; Ins promoter up: inconclusive; RBBP9 inh: -29; PKD1 inh: -3; Arbovirus inh: -31

Results for COc1ccccc1NC(=O)C12CC3CC(C1)CC(c1ccc(C)cc1)(C3)C2 ?
Autophagy HCS: inactive; INS promoter inh: 17; Ins promoter up: -0.43; RBBP9 inh: -3; PKD1 inh: 6; Arbovirus inh: 32*

How did O=C(OCCN1C(=O)c2cccc3c(N4CCOCC4)ccc(c23)C1=O)c1ccc(Cl)cc1 do in these assays?
Autophagy HCS: inactive; Ins promoter up: 1.2; RBBP9 inh: -7; PKD1 inh: -7; Arbovirus inh: -4

Results for CCOC(=O)c1oc2ccccc2c1N ?
Autophagy HCS: inactive; INS promoter inh: 49; RBBP9 inh: -1; PKD1 inh: -12; Arbovirus inh: -5

How did CCO[C@@H]1OC(C(=O)NCc2ccccc2)=C[C@H](c2ccccc2)[C@H]1CCCO do in these assays?
Autophagy HCS: inactive; Ins promoter up: -0.56; RBBP9 inh: -6; PKD1 inh: -5; Arbovirus inh: -4
